The target in assay [1] is T1, 5-hydroxytryptamine receptor 1D (Rattus norvegicus, UniProt P28565). As to the kind of experiment: Binding affinity was measured against serotonin 5-hydroxytryptamine 1D receptor. The essentials:
(§1)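 Radioligand binding at 5-HT1A and 5-HT1D receptors, run by the group's earlier published protocol. Each value is the arithmetic mean of at least three independent determinations.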

Assay [2] has as its target T1, 5-hydroxytryptamine receptor 1D. As to the kind of experiment: Inhibition of forskolin stimulated adenylate cyclase at 5-hydroxytryptamine 1D receptor. In kind it is functional.
Assay [3] has as its target T2, 5-hydroxytryptamine receptor 1A (Rattus norvegicus, UniProt P19327).
T2 sequence (P19327 whole entry): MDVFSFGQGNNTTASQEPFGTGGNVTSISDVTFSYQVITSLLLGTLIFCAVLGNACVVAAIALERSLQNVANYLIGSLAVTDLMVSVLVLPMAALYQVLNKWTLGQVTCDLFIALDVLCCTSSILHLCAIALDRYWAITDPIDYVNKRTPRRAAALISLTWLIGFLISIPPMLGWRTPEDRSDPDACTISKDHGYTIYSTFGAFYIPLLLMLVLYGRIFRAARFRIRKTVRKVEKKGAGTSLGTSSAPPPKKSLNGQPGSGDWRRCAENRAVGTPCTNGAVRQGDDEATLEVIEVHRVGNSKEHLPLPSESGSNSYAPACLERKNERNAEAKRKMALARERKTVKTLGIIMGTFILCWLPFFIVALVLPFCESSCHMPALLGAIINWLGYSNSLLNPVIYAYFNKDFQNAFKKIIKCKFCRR
The assay can be described thus: Inhibition of forskolin stimulated adenylate cyclase at 5-hydroxytryptamine 1A receptor. In kind it is functional.

Assay [4] in a line: Selectivity value is the ratio between IC50 values of 5-HT1A and 5-HT1D receptors.
Assay [5] is described as follows: Selectivity value is the ratio between EC50 values of 5-HT1A and 5-HT1D receptors.
The target of assay [6] is T2, 5-hydroxytryptamine receptor 1A. The assay can be described thus: Binding affinity was measured against serotonin 5-hydroxytryptamine 1A receptor. The method, boiled down:
as §1

pEC50, pIC50: −log10 of the molar value.

T1 sequence (P28565 whole entry): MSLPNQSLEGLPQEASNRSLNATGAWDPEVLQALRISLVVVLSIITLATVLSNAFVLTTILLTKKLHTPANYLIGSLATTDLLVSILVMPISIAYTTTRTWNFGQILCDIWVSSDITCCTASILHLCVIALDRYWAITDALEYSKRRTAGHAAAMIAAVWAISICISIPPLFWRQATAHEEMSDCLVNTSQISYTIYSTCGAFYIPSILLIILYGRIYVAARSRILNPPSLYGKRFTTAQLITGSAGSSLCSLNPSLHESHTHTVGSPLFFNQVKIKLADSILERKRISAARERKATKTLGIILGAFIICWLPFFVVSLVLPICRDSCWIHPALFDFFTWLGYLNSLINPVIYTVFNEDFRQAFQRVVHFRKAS

One may read the pIC50 as the negative decadic logarithm of the IC50, by convention in mol/L. High values mean a small IC50, low ones a large IC50. As a reminder, the pEC50 is the EC50 on a negative log10 scale, so that one unit is a factor of ten. Read a low pEC50 as a large EC50. In the case of `CN(C)CCc1c[nH]c2ccc(Nc3ncccc3[N+](=O)[O-])cc12`, the pIC50 in assay [1] was 8.00; in assay [6], 7.14. Moreover, the pEC50 in assay [2] was 8.70; in assay [3], 6.77. Further, the figures for the Selectivity in assay [4] and in assay [5] were 7 and 85, respectively.
`CN1CCC[C@@H]1Cc1c[nH]c2ccc(Nc3ncccc3[N+](=O)[O-])cc12`: the pIC50 in assay [1] is 8.51; in assay [6], 7.48. Moreover, the pEC50 is 8.89 in assay [2] and 7.33 in assay [3]. Moreover, the results for the Selectivity in assay [4] and in assay [5] were 11 and 36, respectively.
As for `O=[N+]([O-])c1cccnc1Nc1ccc2[nH]cc(C[C@H]3CCCN3)c2c1`, the negative-log IC50 (pIC50) was 8.21 in assay [1] and 6.92 in assay [6]. Also, the results for the negative-log EC50 (pEC50) in assay [2] and in assay [3] were 8.89 and 6.66, respectively. The Selectivity was 19 in assay [4] and 170 in assay [5].
Turning to `CNS(=O)(=O)Cc1ccc2[nH]cc(CCN(C)C)c2c1`, the pEC50 in assay [3] is 5.89. Further, the pIC50 in assay [6] is 6.19.
Take `CN1CCC(c2c[nH]c3ccc(Nc4ncccc4[N+](=O)[O-])cc23)C1` (stereo unspecified): the pIC50 in assay [1] was 7.82; in assay [6], 6.49. The figures for the negative logarithm of the EC50 (pEC50) in assay [2] and in assay [3] were 8.70 and 6.05, respectively. Also, the figures for the Selectivity in assay [4] and in assay [5] were 21 and 440, respectively.
